Laboratory results reported in article PMC11785078 (bioRxiv, 2025).

Experiments:
cell culture = details: ref [14] Iwasaki et al., 2014; cited from earlier work
mice = assay: Open field locomotor behavior; assay type: in vivo, male C57Bl/6J mice; details: ICV 20 μg, 10-minute open field, vs vehicle, unpaired t-test P>0.05
Summary of the method: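 Male C57Bl/6J mice, 8–10 weeks old, fitted under isoflurane with a right lateral ventricle ICV cannula and allowed one week of recovery. After 1 h habituation in a dim room with 60 dB white noise, mice received 20 µg test compound in 0.5 µL 50% DMSO/50% aCSF over 2 min, or vehicle alone. Open field test began 5 min later; total distance travelled was scored blind. Cannula placement was checked at necropsy.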

[1] = tested on: MCF-7 estrogen receptor positive breast cancer cells; assay: MTT cytotoxicity assay, MCF-7; assay type: cell-based, human; details: 72 h, 5% FBS
Summary of the method: (§1)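 Cells plated at 5×10^3/well and attached overnight. Growth media were DMEM:F-12 (1:1) with 10% FBS for MDA-MB-231 and RPMI 1640 with 10% FBS for MCF-7. Test compound or DMSO vehicle applied for 72 h with 5% FBS. MTT added at 0.5 mg/mL final for 3 h at 37°C, 5% CO2, and formazan dissolved in DMSO. A570 read in three wells per condition and normalized to DMSO + 5% FBS. Mean ± SE of three experiments; one-way ANOVA with Bonferroni.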

[2] = tested on: MDA-MB-231 triple-negative breast cancer (TNBC) cells; assay: MTT cytotoxicity assay, MDA-MB-231; assay type: cell-based, human; details: 72 h, 5% FBS
Summary of the method: as §1

[3] = target: T1, Sigma 2 receptor (Transmembrane Protein 97 (TMEM97)) (Rattus norvegicus, UniProt Q5U3Y7); assay: PDSP radioligand competition-binding assay, sigma 2; details: 10 μM (primary criterion)
T1 sequence (Q5U3Y7 1-176): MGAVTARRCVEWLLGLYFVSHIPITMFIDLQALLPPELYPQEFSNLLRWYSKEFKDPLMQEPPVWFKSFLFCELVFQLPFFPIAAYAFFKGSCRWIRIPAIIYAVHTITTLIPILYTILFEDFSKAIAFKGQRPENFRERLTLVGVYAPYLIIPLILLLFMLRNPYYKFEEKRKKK

[4] = printed "15 M", mean of three experiments

Substance | antitumor cytotoxicity (cell culture) | effect on locomotor behavior (mice) | effect on viability / toxicity in MCF-7 (ER positive) cells ([1]; listed as veraguamide C) | cytotoxicity, MCF7 cells [1, 4] [%] | effect on viability / toxicity in TNBC cells (words) [2] | effect on viability / toxicity in TNBC cells (words) ([2]; listed as veraguamide C) | cytotoxicity, TNBC cells (MDA-MB-231) [2, 4] [%] | Primary: Percent Inhibition of Binding [3] [%]
maedamide | only linear depsipeptide that exhibits antitumor cytotoxicity in cell culture | – | – | – | – | – | – | –
veraguamide C | – | no effect of veraguamide C on total distance traveled compared to vehicle | mild toxicity | 65 | selectively reduce viability | similar, albeit minor, levels of toxicity | 53 | 65
